In ChEMBL document CHEMBL4364335, “Highly hydrophilic 1,3-oxazol-5-yl benzenesulfonamide inhibitors of carbonic anhydrase II for reduction of glaucoma-related intraocular pressure” (Bioorg Med Chem, 2019):
Calls of active or inactive are those of the source. The calls are words filed in the database; no cut-off is given here.

Assays:
[1] = molecular target: Carbonic anhydrase 1 (Homo sapiens, UniProt P00915); assay: Inhibition of human carbonic anhydrase 1 incubated for 15 mins by phenol red staining-based stopped flow CO2 hydrase assay
[2] = molecular target: Carbonic anhydrase 2 (Homo sapiens, UniProt P00918); assay: Inhibition of human carbonic anhydrase 2 incubated for 15 mins by phenol red staining-based stopped flow CO2 hydrase assay
[3] = molecular target: Carbonic anhydrase 4 (Homo sapiens, UniProt P22748); assay: Inhibition of human carbonic anhydrase 4 incubated for 15 mins by phenol red staining-based stopped flow CO2 hydrase assay
[4] = molecular target: Carbonic anhydrase 12 (Homo sapiens, UniProt O43570); assay: Inhibition of human carbonic anhydrase 12 incubated for 15 mins by phenol red staining-based stopped flow CO2 hydrase assay
[5] = test system: Oryctolagus cuniculus; assay: Reduction of intraocular pressure in ocular normotensive New Zealand White rabbit administered topically to the eye measured for 0.5 to 8 hrs by tonometry (reference value: 12.00 +/- 6.81%); assay type: functional; conditions: topical
[6] = test system: Oryctolagus cuniculus; assay: Reduction of intraocular pressure in ocular normotensive New Zealand White rabbit at 0.5 % administered topically to the eye measured for 0.5 to 8 hrs by tonometry; assay type: functional, organism-based
[7] = Toxicity in New Zealand White rabbit assessed as induction of eye lid closure at 0.5% administered topically to the eye; parameters: species or system Oryctolagus cuniculus; conditions: in vivo, topical_or_ocular
Summary of the method: (§1)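 Single 25 µl drop given to the left eye of albino rabbits, which were held immobile for one minute afterwards. Irritation was followed by eye throughout the experiment and scored as blinking, head shaking or eyelid closure, with the duration of closure noted in seconds.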

[8] = Toxicity in New Zealand White rabbit assessed as head shaking at 0.5% administered topically to the eye; parameters: species or system Oryctolagus cuniculus; conditions: in vivo, topical_or_ocular; summary of the method: as §1
[9] = test system: Oryctolagus cuniculus; assay: Reduction of intraocular pressure in ocular normotensive New Zealand White rabbit at 1% administered topically to the eye measured for 0.5 to 8 hrs by tonometry; assay type: functional, organism-based
[10] = Toxicity in New Zealand White rabbit assessed as induction of eye lid closure at 1% administered topically to the eye; parameters: species or system Oryctolagus cuniculus; conditions: in vivo, topical_or_ocular; summary of the method: as §1
[11] = Toxicity in New Zealand White rabbit assessed as head shaking at 1% administered topically to the eye; parameters: species or system Oryctolagus cuniculus; conditions: in vivo, topical_or_ocular; summary of the method: as §1
[12] = test system: Oryctolagus cuniculus; assay: Reduction of intraocular pressure in ocular normotensive New Zealand White rabbit at 2% administered topically to the eye measured for 0.5 to 8 hrs by tonometry; assay type: functional, organism-based
[13] = Toxicity in New Zealand White rabbit assessed as induction of eye lid closure at 2% administered topically to the eye; parameters: species or system Oryctolagus cuniculus; conditions: in vivo, topical_or_ocular; summary of the method: as §1
[14] = Toxicity in New Zealand White rabbit assessed as head shaking at 2% administered topically to the eye; parameters: species or system Oryctolagus cuniculus; conditions: in vivo, topical_or_ocular; summary of the method: as §1

Chain of Carbonic anhydrase 1 (P00915 whole entry): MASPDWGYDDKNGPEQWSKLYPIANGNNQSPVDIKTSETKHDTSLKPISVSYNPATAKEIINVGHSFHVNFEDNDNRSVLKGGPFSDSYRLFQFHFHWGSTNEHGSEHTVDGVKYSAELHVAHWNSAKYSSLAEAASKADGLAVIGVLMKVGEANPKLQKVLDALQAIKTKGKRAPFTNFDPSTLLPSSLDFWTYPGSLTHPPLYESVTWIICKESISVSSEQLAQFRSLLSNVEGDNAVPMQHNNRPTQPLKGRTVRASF
Chain of Carbonic anhydrase 12 (O43570 whole entry): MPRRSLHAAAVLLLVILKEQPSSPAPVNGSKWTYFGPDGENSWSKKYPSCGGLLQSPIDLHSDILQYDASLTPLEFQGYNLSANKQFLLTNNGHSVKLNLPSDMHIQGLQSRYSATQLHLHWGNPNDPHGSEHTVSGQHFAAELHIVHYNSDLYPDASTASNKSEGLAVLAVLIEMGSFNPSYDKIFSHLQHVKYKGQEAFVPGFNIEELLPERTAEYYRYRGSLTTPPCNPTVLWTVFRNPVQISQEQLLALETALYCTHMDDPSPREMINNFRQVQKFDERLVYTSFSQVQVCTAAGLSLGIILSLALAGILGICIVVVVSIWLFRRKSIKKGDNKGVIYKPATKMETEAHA
Chain of Carbonic anhydrase 4 (P22748 whole entry): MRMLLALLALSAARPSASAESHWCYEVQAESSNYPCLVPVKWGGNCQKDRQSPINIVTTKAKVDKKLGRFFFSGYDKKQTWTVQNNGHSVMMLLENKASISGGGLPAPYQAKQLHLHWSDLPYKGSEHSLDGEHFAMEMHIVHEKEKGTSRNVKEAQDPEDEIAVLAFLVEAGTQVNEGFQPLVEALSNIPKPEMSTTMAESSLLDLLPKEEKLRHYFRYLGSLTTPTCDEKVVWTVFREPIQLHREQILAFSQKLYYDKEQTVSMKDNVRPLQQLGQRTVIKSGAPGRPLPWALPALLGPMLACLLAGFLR

For `NC1CCN(C(=O)c2ncc(-c3ccc(S(N)(=O)=O)cc3)o2)CC1`, the Ki [1] was 61.9 nM, the Ki [2] was 0.54 nM and the Ki [3] was 257 nM. For the same compound, the Ki [4] was 91.5 nM, the Emax [5] was 22% and the Activity [6] was “inactive”. For the same compound, the Activity [7] was “Toxic”.
For `NS(=O)(=O)c1ccc(-c2cnc(C(=O)NC3CCNCC3)o2)cc1`, the Ki [1] was 50.8 nM, the Ki [4] was 87.3 nM and the Emax [5] was 19.4%. The Activity [7] was “Non-Toxic” and the Activity [8] was “Non-Toxic”.
For `NCCNC(=O)c1ncc(-c2ccc(S(N)(=O)=O)cc2)o1`, the Ki [1] was 101 nM, the Ki [4] was 90.1 nM and the Activity [9] was “Active”. For the same compound, the Activity [10] was “Non-Toxic”, the Activity [11] was “Non-Toxic” and the Emax [5] was 29.6%.
For `CCN[C@H]1C[C@H](C)S(=O)(=O)c2sc(S(N)(=O)=O)cc21` [DORZOLAMIDE], the Activity [12] was “Active”, the Activity [13] was “Non-Toxic” and the Activity [14] was “Non-Toxic”. The Emax [5] was 27.8%.
`NS(=O)(=O)c1ccc(-c2cnc(C(=O)N3CCNCC3)o2)cc1` showed a Ki [1] of 109 nM, a Ki [2] of 5 nM and a Ki [3] of 420 nM. The Ki [4] was 68.5 nM, the Activity [9] was “Active” and the Activity [10] was “Non-Toxic”. For the same compound, the Activity [11] was “Non-Toxic” and the Emax [5] was 35.6%.
